Active and inactive are the calls of the source. The calls are words filed in the database; no cut-off is given here.

The values that follow come from ChEMBL document CHEMBL4346674, “Structure-activity relationships and mechanistic studies of novel mitochondria-targeted, leishmanicidal derivatives of the 4-aminostyrylquinoline scaffold” (Eur J Med Chem, 2019).

The test system of one series is Leishmania pifanoi. In words: Antileishmanial activity against Leishmania pifanoi […] axenic amastigotes incubated for 96 hrs by MTT assay. Format: functional, organism-based. In a few lines: (§1)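 Parasites washed in HBSS-Glc and resuspended at 2×10^6 cells/ml in fresh growth medium with compound at 0.78-50.0 µM. Promastigotes grown in RPMI 1640-modified medium + 10% HIFCS, 72 h at 26 °C; axenic amastigotes in medium 199 + 20% HIFCS + 50 µg/ml hemin, 96 h at 32 °C. MTT 0.5 mg/ml for 2 h, formazan dissolved in SDS (5% final), absorbance 590 nm. Triplicates, ≥2 experiments, IC50 computed.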

A further series deals with J774. Description: Cytotoxicity against mouse J774 cells incubated for 48 hrs by MTT assay. The following applies: J774, 48 h. Format: cell-based. The method in brief: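 J774.1 cells grown in RPMI-1640 + 10% heat-inactivated FCS, 2 mM L-glutamine, penicillin-streptomycin, 37 °C, 5% CO2. Seeded at 10^5 cells/well and left overnight, then compound in fresh medium for 48 h. MTT 0.5 mg/ml final, 2 h; SDS 0.1% final, 2 h at 37 °C; read at 595 nm. Triplicate samples, ≥2 independent experiments; CC50 calculated.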
(In general: Tetrazolium dyes change colour on reduction, which living cells bring about.)

Series [1] in a line: Selectivity index, ratio of IC50 for mouse J774 cells to IC50 for Leishmania pifanoi […] axenic amastigotes. The following applies: read-out: Ratio IC50. Format: toxicity.
Series [2] relates to Leishmania donovani. Description: Antileishmanial activity against Leishmania donovani MHOM/SD/00/1S-2D promastigotes incubated for 72 hrs by MTT assay. Format: functional, organism-based. In a few lines: as §1
The test system of series [3] is Leishmania donovani. Description: Antileishmanial activity against Leishmania donovani promastigotes harboring 3-Luc gene assessed as decrease in parasites viability using DMNEP-D-luciferin as substrate at 50 uM incubated for 10 mins by luminescence assay relative to control. Format: functional. The method in brief: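 3-Luc L. donovani promastigotes, episomally expressing cytoplasmic firefly luciferase and grown at 26 °C in RPMI 1640-modified medium + 10% HIFCS with G-418 (30 µg/ml). Assay: cells at 20 × 10^6/ml in HBSS-Glc with caged DMNPE-luciferin (50 µM final). Compound added once luminescence plateaued; luminescence followed over time, expressed as % of value at addition (100%). Luciferase inhibition controls run.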

The subject of series [4] is Leishmania donovani. In words: Induction of plasma membrane permeabilization in Leishmania donovani MHOM/SD/00/1S-2D promastigotes at 50 uM by sytox green-based fluorescence assay. Format: functional, organism-based. In a few lines: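 Promastigotes at 20×10^6 cells/ml in HBSS-Glc with SYTOX Green 1.0 μM final. Compound added after a stable baseline; fluorescence rise (ex 504/em 524 nm) monitored. Values given as percent of full permeabilization by 0.1% Triton X-100.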

Series [5] has as its system Leishmania donovani. Description: Induction of mitochondrial dysfunction in Leishmania donovani MHOM/SD/00/1S-2D promastigotes as mitochondrial membrane potential at 50 uM incubated for 4 hrs by Rh123 staining based flow cytometry. Format: functional, organism-based. A general note: A flow cytometer gives signals particle by particle.
Series [6] concerns Leishmania donovani. In words: Induction of mitochondrial dysfunction in Leishmania donovani MHOM/SD/00/1S-2D promastigotes as mitochondrial membrane potential at 25 uM incubated for 4 hrs by Rh123 staining based flow cytometry. Format: functional, organism-based.
Series [7] deals with Leishmania donovani. Description: Induction of morphological damage in Leishmania donovani MHOM/SD/00/1S-2D promastigotes assessed as increase in intracellular acidic pH at 5 uM pretreated with acridine orange followed by compound addition and measured at 1 hr by acridine orange based confocal microscopic method. Format: functional, organism-based. The method in brief: (§2)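 Promastigotes at 40×10^6 cells/ml loaded with acridine orange 2 μM (5 min, 26 °C), washed and readjusted to the same density. Kinetic fluorescence (ex 488/em 530 nm) followed after adding compound 5 μM once the signal was stable. For confocal imaging, loaded cells were given compound 5 μM for 1 h, washed and immobilized on hydrogel; imaged at ex 488/em 650 nm.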

The subject of series [8] is Leishmania donovani. Description: Induction of morphological damage in Leishmania donovani MHOM/SD/00/1S-2D promastigotes assessed as increase in intracellular acidic pH at 5 uM pretreated with acridine orange followed by compound addition by acridine orange based fluorescence assay. Format: functional, organism-based. The method in brief: as §2

As a reminder, the IC50 is the point on the concentration scale where inhibition reaches its midpoint. Turning to `CC(=O)Nc1cc(/C=C/c2ccccc2)nc2ccccc12`, the IC50 in the series with Leishmania pifanoi is 9.5 µM; in the series on J774, greater than 25 µM. Moreover, in series [1], the selectivity ratio is greater than 2.6.

`CCN(CC)CC(=O)NCCNc1cc(/C=C/c2ccccc2)nc2ccccc12`: the values for the IC50 in the series with Leishmania pifanoi, with Leishmania donovani [2] and in the series with J774 were 0.9 µM, 1.6 µM and 0.7 µM, respectively. For the same compound, the selectivity ratio in series [1] was determined as 0.8. Further, the Activity with Leishmania donovani [3] is listed as 43.2%. Also, the result with Leishmania donovani [4] was inactive.

Consider `NCCNc1cc(/C=C/c2ccccc2)nc2ccccc12`, for which the IC50 with Leishmania pifanoi was greater than 50 µM; in the series with Leishmania donovani [2] it was 2.4 µM; in the series with J774 it was 4.6 µM. In [1], the selectivity ratio was less than 0.1.

Consider `O=C(CNc1ccc(Cl)cc1Cl)NCCNc1cc(/C=C/c2ccccc2)nc2ccccc12`, for which the IC50 in the series on Leishmania pifanoi was 1.2 µM; in the series with Leishmania donovani [2] it was 8.4 µM; in the series on J774, greater than 50 µM. Further, the selectivity ratio in series [1] is greater than 41.6.

As to `CN(C)CC(=O)NCCNc1cc(/C=C/c2ccccc2)nc2ccccc12`, the IC50 is 1.1 µM in the series with Leishmania pifanoi, 1.6 µM in the series with Leishmania donovani [2] and 15 µM with J774. Besides, the selectivity ratio in [1] turned out to be 13.6. In addition, in the series on Leishmania donovani [3], the Activity is 62.7%. The outcome in the series with Leishmania donovani [4] was inactive.

In the case of `CC(C)(C)OC(=O)NCCNc1cc(/C=C/c2ccccc2)nc2ccccc12`, the IC50 in the series with Leishmania pifanoi is 4.3 µM; with Leishmania donovani [2] it was 0.45 µM; in the series with J774, 6.6 µM. Moreover, the selectivity ratio in series [1] worked out at 1.5.

Turning to `O=C(CN1CCCCC1)NCCNc1cc(/C=C/c2ccccc2)nc2ccccc12`, the IC50 came out at 1.2 µM in the series with Leishmania pifanoi, 2.1 µM in the series on Leishmania donovani [2] and 4.7 µM in the series on J774. For the same compound, the selectivity ratio in series [1] is 3.4. Also, the Activity in the series on Leishmania donovani [3] stood at 46.4%. Moreover, the result in the series with Leishmania donovani [4] was inactive. Further, the result in the series with Leishmania donovani [5] and with Leishmania donovani [6] was Active.

For the compound `O=C(CN1CCOCC1)NCCNc1cc(/C=C/c2ccccc2)nc2ccccc12`, the values for the IC50 in the series on Leishmania pifanoi, with Leishmania donovani [2] and in the series on J774 were greater than 25 µM, 1.3 µM and greater than 50 µM, respectively. For the same compound, the Activity in the series on Leishmania donovani [3] is recorded as 79.8%. Besides, the outcome in the series with Leishmania donovani [4] was inactive.

`Nc1cc(/C=C/c2ccccc2)nc2ccccc12`: the IC50 in the series on Leishmania pifanoi turned out to be 8.9 µM; in the series on Leishmania donovani [2], 0.5 µM; with J774, 4.4 µM. In addition, the selectivity ratio in series [1] came out at 0.5.

Take `Cc1cc(N)c2ccccc2n1`: the values for the IC50 with Leishmania pifanoi, with Leishmania donovani [2] and in the series with J774 were greater than 50 µM, 10.9 µM and greater than 50 µM, respectively.

As to `CC(=O)N(C(C)=O)c1cc(/C=C/c2ccccc2)nc2ccccc12`, the IC50 is 13.4 µM in the series with Leishmania pifanoi, 35.1 µM in the series on Leishmania donovani [2] and greater than 25 µM with J774. Moreover, the selectivity ratio in [1] was greater than 1.86.

For `O=C(CNc1ccccc1)NCCCCNc1cc(/C=C/c2ccccc2)nc2ccccc12`, the IC50 in the series with Leishmania pifanoi was 6.9 µM; with Leishmania donovani [2] it was 1.6 µM; in the series with J774 it was 3.3 µM. For the same compound, the selectivity ratio in series [1] amounted to 0.48.

For the compound `C(=C\c1cc(-c2c[nH]c3ccccc23)c2ccccc2n1)/c1ccccc1`, the IC50 in the series on Leishmania pifanoi worked out at 1 µM; in the series with Leishmania donovani [2], 1.5 µM; with J774, 4.1 µM. Besides, the selectivity ratio in [1] was 4.1. In addition, the Activity in the series with Leishmania donovani [3] turned out to be 64.6%.

On to `O=C(CNc1ccccc1)NCCNc1cc(/C=C/c2ccccc2)nc2ccccc12`, for which the results for the IC50 in the series with Leishmania pifanoi, in the series with Leishmania donovani [2] and in the series on J774 were 4.3 µM, 3.3 µM and 7.8 µM, respectively. Besides, the selectivity ratio in series [1] came to 1.8.

For the compound `CC(C)(C)OC(=O)NCCCCNc1cc(/C=C/c2ccccc2)nc2ccccc12`, the half-maximal inhibitory concentration (IC50) in the series on Leishmania pifanoi turned out to be 4.9 µM; in the series on Leishmania donovani [2], 0.56 µM; with J774, 3.7 µM. In addition, the selectivity ratio in series [1] amounted to 0.8.

Regarding `NCCCCNc1cc(/C=C/c2ccccc2)nc2ccccc12`, the values for the IC50 in the series with Leishmania pifanoi, in the series on Leishmania donovani [2] and with J774 were greater than 25 µM, 0.44 µM and 6.6 µM, respectively. The selectivity ratio in [1] was less than 0.3.

Regarding `CN1CCN(CC(=O)NCCNc2cc(/C=C/c3ccccc3)nc3ccccc23)CC1`, the IC50 came out at 3.5 µM with Leishmania pifanoi, 3.5 µM with Leishmania donovani [2] and 34 µM with J774. In addition, the selectivity ratio in series [1] came to 9.7. Besides, in the series with Leishmania donovani [3], the Activity was determined as 78.5%. For the same compound, the result in the series on Leishmania donovani [4] was inactive.

For `CCN(CC)Cc1cc(Nc2cc(/C=C/c3ccccc3)nc3ccccc23)ccc1O`, the IC50 was found to be 9 µM in the series with Leishmania pifanoi, 9.6 µM in the series on Leishmania donovani [2] and 37 µM in the series with J774. Besides, the selectivity ratio in [1] turned out to be 4.1. Besides, the Activity in the series on Leishmania donovani [3] worked out at 81.8%.

As for `CCOCC(=O)NCCCCNc1cc(/C=C/c2ccccc2)nc2ccccc12`, the concentration for half-maximal inhibition (IC50) with Leishmania pifanoi turned out to be 4.5 µM; with Leishmania donovani [2], 1.06 µM; in the series with J774, 7.2 µM. Moreover, the selectivity ratio in [1] came out at 1.6. Besides, the outcome in the series on Leishmania donovani [4] was inactive.

Consider `O=C(CN1CCCC1)NCCCCNc1cc(/C=C/c2ccccc2)nc2ccccc12`, for which the IC50 in the series on Leishmania pifanoi came to 5.3 µM; in the series on Leishmania donovani [2] it was 0.2 µM; with J774 it was 7.1 µM. For the same compound, the selectivity ratio in series [1] came to 1.4. Besides, the Activity in the series on Leishmania donovani [3] is given as 23.3%. Also, in the series on Leishmania donovani [4], the result was inactive. Further, the outcome in the series on Leishmania donovani [5] and with Leishmania donovani [6] was Active.

As for `O=C(CNc1ccc(Cl)cc1Cl)NCCCCNc1cc(/C=C/c2ccccc2)nc2ccccc12`, the IC50 in the series on Leishmania pifanoi amounted to 12.3 µM; in the series with Leishmania donovani [2], 2.1 µM; with J774, 7.3 µM. The selectivity ratio in series [1] worked out at 0.6.

As to `O=C(CN1CCN(c2ccccc2)CC1)NCCNc1cc(/C=C/c2ccccc2)nc2ccccc12`, the IC50 with Leishmania pifanoi is 1.5 µM; with Leishmania donovani [2], 2.1 µM; with J774, 4.5 µM. The selectivity ratio in series [1] came to 3.

With `C(=C\c1ccc2ccccc2n1)/c1ccccc1`, the IC50 in the series with Leishmania pifanoi, in the series with Leishmania donovani [2] and in the series with J774 was greater than 50 µM each time. Moreover, the result with Leishmania donovani [7] and with Leishmania donovani [8] was inactive.

Consider `O=C(CN1CCCC1)NCCNc1cc(/C=C/c2ccccc2)nc2ccccc12`, for which the IC50 with Leishmania pifanoi is 0.9 µM; with Leishmania donovani [2], 2.1 µM; in the series on J774, 12.5 µM. Besides, the selectivity ratio in [1] turned out to be 13.9. Also, the Activity in the series with Leishmania donovani [3] is given as 49.9%. Besides, in the series on Leishmania donovani [4], the result was inactive.
